Assay results as given in the M2OR odorant receptor database.
Changes are numbered by the printed parent chain.

Tests used:
Conditions in all cases: stereoisomer not certain
[1] = target: T1, OR2W1 (Homo sapiens) (UniProt Q9Y3N9)
T1 sequence (whole entry): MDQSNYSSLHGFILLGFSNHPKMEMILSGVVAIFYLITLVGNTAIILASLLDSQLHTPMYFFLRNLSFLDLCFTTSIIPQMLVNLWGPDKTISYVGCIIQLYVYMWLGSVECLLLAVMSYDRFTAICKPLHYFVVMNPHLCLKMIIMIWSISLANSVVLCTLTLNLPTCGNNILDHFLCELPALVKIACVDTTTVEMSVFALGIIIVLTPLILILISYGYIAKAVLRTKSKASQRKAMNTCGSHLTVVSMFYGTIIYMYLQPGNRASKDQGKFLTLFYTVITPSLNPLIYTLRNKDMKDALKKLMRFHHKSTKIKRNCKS
Method in brief: (§1)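 Each receptor–molecule pair is labelled responsive or non-responsive (inactive) according to whether the original authors judged the measured signal statistically different from baseline. The data were taken from the main text and supplementary material of published papers and checked for typos and inconsistencies. Assay methods differed by source, with transient luciferase assays in mammalian cell lines being common.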

[2] = test system: T2, OR2W1
T2 sequence (whole entry): T1 sequence (whole entry) with D296N
Method in brief: as §1

[3] = test system: T3, OR2W1; remark: listed apart in the source
T3 sequence (whole entry): T1 sequence (whole entry) with M81V
Method in brief: as §1
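Also: active if original authors judged signal statistically different from baseline.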

| Structure (SMILES) | odorant receptor agonist call [1] | odorant receptor agonist call [2] | odorant receptor agonist call [3] |
| --- | --- | --- | --- |
| CCCC(=O)OCC | active | active | active |
| CCCCCCOC(C)=O | active | active | active |
| COc1ccc(C)cc1O | inactive | active | inactive |
| C=CC(=C)CCC=C(C)C | active | active | active |
| CCc1ccc(O)cc1 | active | active | active |
| CCC=CCCC=CCO | active | active | active |
| COCCC(C)(C)S | active | active | inactive |
| c1coc(CSCc2ccco2)c1 | active | active | active |
| CC(=O)OCCC(C)C | active | active | active |
| CCCCCC=CC=CC=O | active | active | active |
| CCOC(=O)c1ccccc1 | active | active | active |
| C=Cc1ccc(O)cc1 | active | active | active |
| CC(S)c1ccccc1 (centres undefined) | active | active | active |
| CCOC(=O)C(C)CC (centres undefined) | active | active | inactive |
| C=C(C)c1ccc(C)cc1 | active | active | active |
| CC1=CCC(C(C)(C)S)CC1 (centres undefined) | active | active | inactive |
| CCCCC=CC=O | active | active | inactive |
| CCC=CCCC=CC=O | active | active | active |
| CCCCC(=O)OCC | active | active | active |
| CCCCCCC=CC=O | active | active | active |
| SCCc1ccccc1 | active | active | active |
| OCC=Cc1ccccc1 | active | active | active |
| CCOC(=O)C=Cc1ccccc1 | active | active | active |
